rCAG RNA binder = binds r(CAG) RNA repeats | 1.3% of 370,000 active | r(CAG) RNA repeat, TO-PRO-1 dye displacement fluorescence | inhibition, % at 3 µM;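 active = inhibition above the plate cutoff, the mean of all test compounds on that plate plus 3 SD, cut at about 35% in these data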;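 also: 0% = DMSO alone and 100% = 100 µM mitoxantrone as full dye displacement; higher means more dye released from RNA so lower well fluorescence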
SIAE inh = inhibitors of human sialic acid acetylesterase SIAE; SIAE FP-Rh probe binding, fluorescence polarization; inhibition, % at 9.66 µM; 0.69% of 370,000 active;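 active = inhibition above a cutoff: mean of compounds within the control limits plus 3 SD of those, cut at about 17% in these data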;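 also: 0% = plate median of compound wells and 100% = probe without SIAE protein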
HTRA1 inh = HTRA1 (human) protease inhibition. 0.5% of 340,000 active. inhibition, % at 5.96 µM. Q92743. AID 504803. recombinant HTRA1, FP-rhodamine activity-based probe, fluorescence polarization; in the data active = inhibition above about 36%;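 also: 0% = enzyme with DMSO and 100% = wells lacking enzyme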
PRMT1 inh = inhibitors of human PRMT1; Q99873; recombinant PRMT1, activity-based probe fluorescence polarization; inhibition, % at 2.79 µM; 1.3% of 370,000 active; AID 652257;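 active = inhibition above about 21% made by adding two undisclosed values, limit read from the data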
Target sequence (Q99873 whole entry, looked up): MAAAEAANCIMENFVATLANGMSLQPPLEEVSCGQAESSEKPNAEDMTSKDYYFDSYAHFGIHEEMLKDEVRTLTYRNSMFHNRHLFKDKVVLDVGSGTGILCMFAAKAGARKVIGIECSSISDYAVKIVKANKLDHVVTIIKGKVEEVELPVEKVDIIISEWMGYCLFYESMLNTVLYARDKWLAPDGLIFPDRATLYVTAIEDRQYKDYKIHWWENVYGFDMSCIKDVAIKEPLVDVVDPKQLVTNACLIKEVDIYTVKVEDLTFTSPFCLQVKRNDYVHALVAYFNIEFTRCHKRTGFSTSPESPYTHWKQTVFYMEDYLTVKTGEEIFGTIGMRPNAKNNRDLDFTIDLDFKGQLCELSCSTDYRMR
ABHD4 inh = inhibits mouse alpha/beta hydrolase domain 4 | Q8VD66 | 0.54% of 370,000 active | inhibition, % at 8.92 µM | purified mABHD4, FP-Rh probe fluorescence polarization;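 active = inhibition exceeding the mean over every tested compound plus 3 SD, cut at about 30% in these data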;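 also: 0% = plate median of compound wells and 100% = S159A mutant with DMSO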
Target sequence (Q8VD66 whole entry, looked up, the tested form may be a part): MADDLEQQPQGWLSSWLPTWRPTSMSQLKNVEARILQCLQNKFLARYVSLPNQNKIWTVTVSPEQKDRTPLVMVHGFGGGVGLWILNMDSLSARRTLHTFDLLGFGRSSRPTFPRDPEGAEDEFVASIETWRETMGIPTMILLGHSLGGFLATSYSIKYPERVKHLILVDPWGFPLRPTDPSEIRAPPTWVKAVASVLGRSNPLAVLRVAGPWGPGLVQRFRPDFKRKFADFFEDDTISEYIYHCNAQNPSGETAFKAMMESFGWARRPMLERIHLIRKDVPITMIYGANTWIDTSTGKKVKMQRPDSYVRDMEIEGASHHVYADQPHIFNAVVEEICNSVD
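Test system: mABHD4 protein | Buffer or medium: HEPES pH 7.0 buffer, 150 mM NaCl, 0.01% Pluronic F-127 | Probe or stimulus: FP-Rh fluorescent activity-based probe, added after compound pre-incubation | Timing: Pre-incubation 45 min, probe exposure 60 min, at 25 °C | Technique: Fluorescence polarization, excitation 525 nm, emission 598 nm, BODIPY TMR filters | Repeats: Single well per compound (singlicate)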
rCAG binder conf = r(CAG) RNA repeat binding, confirmation | shares compounds with rCAG RNA binder | TO-PRO-1 dye displacement fluorescence | inhibition, % at 3 µM | 70% of 4,300 active | AID 652065;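 active = inhibition above a per-plate cutoff, the mean inhibition of sample wells plus 3 SD, cut at about 35% in these data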;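 also: loss of TO-PRO-1 fluorescence as compound displaces dye from 1x1 AA loop RNA; 0% = DMSO only wells and 100% = 100 µM mitoxantrone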
DNA CAG counter = counter-screen for rCAG RNA binders: DNA CAG dye complex inhibitors | shares compounds with rCAG RNA binder | d(CAG) DNA oligo TO-PRO-1 dye displacement, fluorescence | 94% of 4,300 active | inhibition, % at 3 µM;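 active = inhibition above its plate's cutoff, the mean test-well inhibition plus 3 SD, cut at about 4.8% in these data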;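 also: 0% = DNA dye mix with DMSO and 100% = 100 µM mitoxantrone; hits displace the dye from DNA and so lower well fluorescence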
DNA CAG DR = disrupts DNA CAG TO-PRO-1 complex in dose response | 20% of 250 active | DNA CAG/GTC duplex TO-PRO-1 dye displacement fluorescence | shares compounds with rCAG RNA binder | IC50, µM; in the data active = IC50 below about 10 µM
An asterisk follows results filed as active; i = inactive; / = no result given; ! = repeats disagree. An excerpt weighted towards active compounds, which were near 3.3% of everything screened.

SMILES	rCAG RNA binder	SIAE inh	HTRA1 inh	PRMT1 inh	ABHD4 inh	rCAG binder conf	DNA CAG counter	others
CN1CCN(c2ccc3c(c2)Oc2ccccc2CN(Cc2cn(Cc4ccc(C(F)(F)F)cc4)nn2)S3(=O)=O)CC1	6.9	0.5	/	-4.1	-0.1	/	/
O=C(O)c1ccccc1NS(=O)(=O)c1ccc(NN=Cc2ccccc2F)c([N+](=O)[O-])c1	84.1*	-2.4	-25.1	6.7	25.8	92.1*	71.5*
C=CCn1c(SCC(=O)c2ccc(O)c(O)c2)nnc1-c1cccnc1	21.9	8.3	16.1	11.3	18.4	/	/
O=C(O)[C@H](Cc1ccccc1)NC(=O)C(c1ccccc1)(c1ccccc1)c1ccccc1	37.9*	4.5	-15.8	-0.9	1.8	53.1*	12.9*
CCCCNC(=O)c1onc(CSc2cccc(OCC)c2)c1C(=O)O	44.8*	4.0	-6.5	7.4	-33.9	20.3	1.2
COC(=O)C1=C(C)NC(=S)NC1c1cccc(OC)c1 (stereo unspecified)	2.0	9.3	/	-2.4	-4.6	/	/
O=C(O)CNS(=O)(=O)c1c(Cl)cccc1Cl	0.0	1.2	1.1	1.4	2.1	/	/
O=C(CCc1nnc(-c2ccc(-c3ccccc3)cc2)o1)NCCc1ccccn1	-4.9	-1.5	3.9	-4.3	6.6	/	/
COc1ccc(C(=O)C(=O)N2CCN(C(=O)c3cc(C(F)(F)F)cc(C(F)(F)F)c3)CC2)cc1OC	0.8	-5.8	/	0.9	-6.3	/	/
COc1cccc(/C=C2\SC(=S)N(C(Cc3ccccc3)C(=O)O)C2=O)c1 (stereo unspecified)	68.6*	-5.0	-36.9	1.0	-6.5	77.9*	30.6*	DNA CAG DR=i
CCOC(=O)C1=C(O)/C(=C/c2ccc(OCC(=O)O)c(OC)c2)SC1=Nc1ccc(OCC)cc1	38.2*	-36.9	-18.4	1.4	-23.2	64.8*	21.1*
Cc1cccc(C)c1NC(=O)Cn1nnc(-c2ccncc2)n1	0.7	1.4	/	0.0	3.6	/	/
C[N+]1=C(N)NC2=C3CCCCC3n3c(=O)n(-c4ccccc4)c(=O)n3C2C1 (stereo unspecified)	9.1	1.0	/	4.4	3.6	/	/
O=C(O)CSc1cc(C(=O)c2ccccc2O)cn2c(=O)c3c(-c4ccccc4)csc3nc12	52.5*	-45.5	-79.3	0.3	-18.5	90.2*	74.3*
Cc1cc(C)c(O)c(C(=O)CC2CC(=O)NC(=O)C2)c1	-1.2	10.4	/	-0.2	5.7	/	/
CCOc1ccc(CCNC(=O)Cc2ccccc2)cc1OCC	/	1.2	/	2.2	7.1	/	/
Nc1[nH]c(C(=O)c2ccccc2)c(-c2ccc3ccccc3c2)c1C(=O)NCc1ccc(-c2ccccc2)cc1	24.6	-3.2	/	1.9	4.0	/	/
O=C(O)CN1C(=O)/C(=C\c2ccccc2OCc2ccc(Cl)cc2Cl)SC1=S	79.4*	-16.7	-86.4	9.8	-26.2	89.8*	65.7*
Cc1nc2nc(C)c(NS(=O)(=O)c3ccc(C4CCCCC4)cc3)c(=O)n2[nH]1	38.1*	5.4	-1.4	3.4	-4.8	39.6*	9.5*
Cc1ccc(NC(=S)NNC(=O)CSc2nc3ccccc3c(=O)n2-c2ccc(Cl)cc2)cc1	57.4*	-1.6	/	0.5	-7.0	47.1*	21.5*
O=c1cc(-c2ccccc2)[nH]n1-c1nc2ccccc2[nH]1	64.8*	7.9	19.9	-0.8	11.6	15.7	9.1*
O=C(/C=C/c1ccc(NC(=O)c2ccccc2-c2ccccc2C(=O)O)cc1)c1ccccc1	68.5*	-24.3	-27.7	3.8	-21.5	66.1*	24.0*
COc1ccccc1NC(=O)C(=O)NNS(=O)(=O)c1ccc2ccccc2c1	38.2*	1.4	-9.5	2.5	2.1	28.4	6.1*
COc1cccc(NC(=O)c2ccccc2-c2ccccc2C(=O)O)c1	2.0	8.7	-0.2	-1.9	-2.0	/	/
CC1(C(=O)NS(=O)(=O)Cc2cccc(Cl)c2)CCN1C(=O)C/C=C/c1ccccc1 (stereo unspecified)	39.0*	0.9	/	-0.4	1.7	35.5*	8.3*
SMILES	rCAG RNA binder	SIAE inh	HTRA1 inh	PRMT1 inh	ABHD4 inh	rCAG binder conf	DNA CAG counter	others
O=C(NNC(=O)c1cccs1)c1ccco1	1.0	-0.2	-5.3	3.9	2.1	/	/
CCOC(=O)CC(=O)CSc1nc2c(sc(=S)n2-c2ccc(C)c(C)c2)c(=O)[nH]1	70.4*	-2.4	-0.7	-0.3	-20.0	63.0*	23.4*
O=C(CCN1C(=O)/C(=C/c2cccs2)SC1=S)Nc1ccc(C(=O)O)cc1	48.1*	-1.9	-11.5	-3.8	-21.6	35.3*	8.1*
Brc1cccc(Cn2ccc3ccc(-c4ccc5ccn(Cc6cccc(Br)c6)c5c4)cc32)c1	10.8	-7.2	/	0.3	-6.3	/	/
COc1ccc(NC(=O)c2cccc(N3C(=O)C4C5C=CC(C5)C4C3=O)c2)cc1Cl (stereo unspecified)	2.8	1.5	11.2	2.1	1.4	/	/
[O-]/C(=C(\C(=S)NCc1ccccc1)[n+]1ccccc1)c1ccc(Cl)cc1	9.4	-1.8	/	7.8	-10.2	/	/
Cc1cc(Cl)cc2c(N=Nc3ccccc3C(=O)O)c(O)[nH]c12	39.3*	3.1	-0.5	-1.9	10.9	92.0*	75.6*
COc1ccc(NS(=O)(=O)c2ccc(O)c(C(=O)OCC(=O)Nc3ccc4c(c3)OCCO4)c2)cc1	38.2*	2.5	-9.2	3.1	5.8	28.4	10.9*
Cn1c(SCC(=O)Nc2ccc(S(=O)(=O)Nc3nccs3)cc2)nc2sc3c(c2c1=O)CCCC3	74.5*	-42.1	/	5.0	-57.8	76.8*	42.5*
CCc1nnc(NS(=O)(=O)c2ccc(NC(=S)NC(=O)/C=C/c3ccc(F)cc3)cc2)s1	85.3*	-38.8	-86.1	1.2	-3.9	85.6*	59.5*
Cc1oc(-c2ccccc2)cc1C(=O)Nc1cccc(/C=C/C(=O)O)c1	47.0*	-16.3	-32.3	5.9	-40.2	39.0*	9.0*
CCOc1ccc(N(CC(=O)Nc2c(C)n(C)n(-c3ccccc3)c2=O)S(=O)(=O)c2cc(OC)ccc2OC)cc1	8.2	-5.9	/	3.5	0.3	/	/
CC(CCc1ccccc1)NC(=O)CSc1ccccc1 (stereo unspecified)	0.4	-2.9	0.4	1.6	-1.0	/	/
CC(=O)Nc1ccc(OCC(O)Cn2c(CO)nc3ccccc32)cc1 (stereo unspecified)	-2.3	1.4	4.7	-0.9	-2.5	/	/
CN(CC(=O)Nc1ccc(F)cc1)C(=O)Cc1ccsc1	3.6	3.2	8.4	1.9	-3.7	/	/
Cc1ccc(CSc2nnc(-c3cccs3)o2)cc1C	1.1	-4.2	/	-4.0	-4.8	/	/
Cc1ccc(C)c(NC(=O)NNC(=O)c2cc3ccccc3cc2O)c1	34.8*	6.0	31.5	-0.5	-6.0	27.7	9.0*

Screening results as filed in PubChem.
